Measurements collected from several papers.
Protocols differ between the studies behind these lines.
Target: Casein kinase I isoform epsilon (CSNK1E, Homo sapiens, UniProt P49674)

C=CC(=O)N1CCC(C(=O)NCC(=O)N2CCN(c3nc(-c4cnc(N)nc4C(F)F)nc(N4CCOCC4)n3)CC2)CC1  remaining binding (binding; competition with immobilised ligand; 1 µM): 87%
C[C@H]1CCN(c2nccc(-c3cnn4ncccc34)n2)C1  remaining binding (binding; 1 µM): 49%
O=C(c1ccc(Nc2nccc(-c3cc4ccccc4s3)n2)cc1)N1CCC(N2CCCC2)CC1  remaining binding (binding; competition with immobilised ligand; 1 µM): 100%
CN(c1ccnc(CNc2nc(Nc3ccc4c(c3)CC(=O)N4)ncc2C(F)(F)F)n1)S(C)(=O)=O  remaining binding (cell-free assay; competition with immobilised ligand; 1 µM): 100%
CN(C)c1ncc(F)c(-c2cnn3ncccc23)n1  remaining binding (binding; 1 µM): 100%
FC(F)(F)Oc1cccc(-c2cnc3ccc(-c4ccncc4)nn23)c1  remaining binding (cell-free assay; competition with immobilised ligand; 5 µM): 12%
O=C(c1ccc(Nc2ncc(Cl)c(-c3ccc(Cl)s3)n2)cc1)N1CCC(N2CCCC2)CC1  remaining binding (binding; competition with immobilised ligand; 1 µM): 100%
O=C(NCC1CCOCC1)c1n[nH]cc1NC(=O)c1c(F)cccc1F  remaining binding (binding; competition with immobilised ligand; 1 µM): 81%
Cc1nc(N2CC[C@@H](O)C2)ncc1-c1cc(C(F)(F)F)cc2[nH]ncc12  remaining binding (binding; competition with immobilised ligand; 1 µM): 79%
CC1CCCN1c1nccc(-c2cnn3ncccc23)n1 (stereo not shown)  remaining binding (binding; 1 µM): 100%
Cc1cc(NC(=O)c2cccc(S(F)(F)(F)(F)F)c2)cc(-n2ccn3nc(-c4cccnc4)cc23)c1  remaining binding (cell-free assay; competition with immobilised ligand; 1 µM): 75.7%
CN(c1nccc(-c2cnn3ncccc23)n1)C1CC1  remaining binding (binding; 1 µM): 100%
COc1ncc2cc3ccccc3nc2c1C#N  remaining binding (cell-free assay; competition with immobilised ligand; 5 µM): 86%
O=C(c1ccc(Nc2ncc(Cl)c(-c3cc4ccccc4s3)n2)cc1)N1CCC(N2CCCC2)CC1  remaining binding (binding; competition with immobilised ligand; 1 µM): 100%
CC(=O)N1CCC(c2ccc(C(=O)NC(=N)N)cc2C(F)(F)F)CC1  remaining binding (cell-free assay; competition with immobilised ligand; 1 µM): 100%
N[C@H]1CCN(c2nccc(-c3cnn4ncccc34)n2)C1  remaining binding (binding; 1 µM): 47%
CC(=O)C1=C(C)N(c2cccc(C(F)(F)F)c2)C(=O)N[C@@H]1c1ccc(C#N)nc1  remaining binding (cell-free assay; competition with immobilised ligand; 1 µM): 100%
CNC(=O)[C@@H]1CC[C@@H](n2c(-c3ccc4cnccc4c3)nc3ccc(C(=O)NCc4cccc(C(N)=O)c4)cc32)C1  remaining binding (binding; competition with immobilised ligand; 1 µM): 100%
COc1ccnn2ncc(-c3ccnc(N(C)C)n3)c12  remaining binding (binding; 1 µM): 75%
Cc1c(NC(=O)c2cc(C(N)=O)nc3cc(F)ccc23)c(C(F)(F)F)nn1Cc1ccc(C(C)(C)C)cc1  remaining binding (cell-free assay; competition with immobilised ligand; 1 µM): 91%
CN(C)c1nccc(-c2cnc3ncccn23)n1  remaining binding (binding; 1 µM): 65%
Nc1ncc2c(n1)-c1c([nH]c3ccc(C#CC4CC4)cc13)CCCC2  remaining binding (binding; competition with immobilised ligand; 1 µM): 100%
